What was measured:
Mus musculus [1] = experiment: Percent increase in life span of DBA2 mice after inoculation with L1210 leukemia intravenously at a dose of 0.5 mg/kg per day; format: functional; settings: route intravenous
Mus musculus [2] = experiment: Number of survivors of DBA2 mice on 60th day after inoculation with L1210 leukemia cell line intravenously at a dose of 2 mg/kg/day; 0/10; format: functional; settings: route intravenous
Mus musculus [3] = experiment: Percent increase in life span of DBA2 mice after inoculation with L1210 leukemia intravenously at a dose of 6.5 mg/kg per day; format: functional; settings: route intravenous
Mus musculus [4] = experiment: Number of survivors of DBA2 mice on 60th day after inoculation with L1210 leukemia cell line intraperitoneally at a dose of 2 mg/kg/day; 0/11; format: functional; settings: route intraperitoneal
Mus musculus [5] = experiment: Number of survivors of DBA2 mice on 60th day after inoculation with L1210 leukemia cell line intravenously at a dose of 0.5 mg/kg/day; 0/10; format: functional; settings: route intravenous
Mus musculus [6] = experiment: Number of survivors of DBA2 mice on 30th day after inoculation with L1210 leukemia cell line intravenously at a dose of 2.5 mg/kg/day; 0/10; format: functional; settings: route intravenous
Mus musculus [7] = experiment: Percent increase in life span of DBA2 mice after inoculation with L1210 leukemia intravenously at a dose of 1 mg/kg per day; format: functional; settings: route intravenous
Mus musculus [8] = experiment: Number of survivors of DBA2 mice on 30th day after inoculation with L1210 leukemia cell line intravenously at a dose of 1.5 mg/kg/day; 0/10; format: functional; settings: route intravenous
Mus musculus [9] = experiment: Number of survivors of DBA2 mice on 30th day after inoculation with L1210 leukemia cell line intravenously at a dose of 0.5 mg/kg/day; 0/10; format: functional; settings: route intravenous
Mus musculus [10] = experiment: Number of survivors on 30th day at dose 1 mg/kg/day in 10 mice implanted with P388 leukemia cell line; 0/10; format: functional
Mus musculus [11] = experiment: Number of survivors of DBA2 mice on 30th day after inoculation with L1210 leukemia cell line intraperitoneally at a dose of 6 mg/kg/day; 0/10; format: functional; settings: route intraperitoneal
Mus musculus [12] = experiment: Number of survivors on 30th day at dose 70 mg/kg/day in 10 mice implanted with P388 leukemia cell line; 5/11; format: functional
Mus musculus [13] = experiment: Number of survivors of DBA2 mice on 60th day after inoculation with L1210 leukemia cell line intravenously at a dose of 65 mg/kg/day; 0/10; format: functional; settings: route intravenous
Mus musculus [14] = experiment: Number of survivors on 60th day at dose 75 mg/kg/day in 7 mice implanted with P388 leukemia cell line for 1,8,15 scheduled days in Exp-2; 2/10; format: functional
Mus musculus [15] = experiment: Number of survivors on 60th day at dose 55 mg/kg/day in 10 mice implanted with P388 leukemia cell line for 1st scheduled day; 6/10; format: functional
Mus musculus [16] = experiment: Percent increase in life span at dose 20 mg/kg/day in 10 mice implanted with P388 leukemia cell line; format: functional
Method in brief: (§1)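 Female DBA2 mice inoculated iv on day 0 with 10^4 P388 cells; single iv treatment on day 1 with drug as sulfate salt in physiological saline. Survival followed; %ILS from all deaths and survivors as (T/C × 100) − 100, maximal MST 30 days; survivors counted on days 30 and 60. Most experiments confirmed three times.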

Mus musculus [17] = experiment: Percent increase in life span of DBA2 mice after inoculation with L1210 leukemia intravenously at a dose of 58 mg/kg per day; format: functional; settings: route intravenous
Mus musculus [18] = experiment: Number of survivors on 60th day at dose 55 mg/kg/day in 10 mice implanted with P388 leukemia cell line; 1/10; format: functional
Mus musculus [19] = experiment: Number of survivors on 30th day at dose 60 mg/kg/day in 10 mice implanted with P388 leukemia cell line for 1st scheduled day; 8/10; format: functional
Mus musculus [20] = experiment: Percent increase in life span at dose 60 mg/kg/day in 10 mice implanted with P388 leukemia cell line; format: functional; method in brief: as §1
Mus musculus [21] = experiment: Percent increase in life span at dose 65 mg/kg/day in 7 mice implanted with P388 leukemia cell line for 1,8,15 schedule day in Exp-1; format: functional
Mus musculus [22] = experiment: Number of survivors on 30th day at dose 65 mg/kg/day in 10 mice implanted with P388 leukemia cell line; 7/9; format: functional
Mus musculus [23] = experiment: Number of survivors of DBA2 mice on 30th day after inoculation with L1210 leukemia cell line intravenously at a dose of 55 mg/kg/day; 0/10; format: functional; settings: route intravenous
Mus musculus [24] = experiment: Number of survivors on 30th day at dose 40 mg/kg/day in 10 mice implanted with P388 leukemia cell line; 5/10; format: functional
Mus musculus [25] = experiment: Number of survivors on 30th day at dose 60 mg/kg/day in 10 mice implanted with P388 leukemia cell line; 8/10; format: functional
Mus musculus [26] = experiment: Number of survivors on 60th day at dose 6 mg/kg/day in 7 mice implanted with P388 leukemia cell line for 1,8.15 scheduled days from Exp-1; 0/10; format: functional
Mus musculus [27] = experiment: Number of survivors of DBA2 mice on 60th day after inoculation with L1210 leukemia cell line intravenously at a dose of 10 mg/kg/day; 0/10; format: functional; settings: route intravenous
Mus musculus [28] = experiment: Number of survivors on 60th day at dose 10 mg/kg/day in 7 mice implanted with P388 leukemia cell line for 1,8.15 scheduled days; 0/10; format: functional
Mus musculus [29] = experiment: Number of survivors on 60th day at dose 6 mg/kg/day in 9 mice implanted with P388 leukemia cell line; 0/10; format: functional
Mus musculus [30] = experiment: Number of survivors on 60th day at dose 8 mg/kg/day in 7 mice implanted with P388 leukemia cell line for 1,8.15 scheduled days from Exp-1; 0/9; format: functional
Mus musculus [31] = experiment: Number of survivors on 60th day at dose 8 mg/kg/day in 7 mice implanted with P388 leukemia cell line for 1,8.15 scheduled days from Exp-2; 0/10; format: functional
Mus musculus [32] = experiment: Number of survivors on 60th day at dose 6 mg/kg/day in 7 mice implanted with P388 leukemia cell line for 1,8.15 scheduled days from Exp-2; 0/10; format: functional
Mus musculus [33] = experiment: Percent increase in life span at dose 6 mg/kg/day in 7 mice implanted with P388 leukemia cell line for 1,8,15 schedule days from Exp-1; format: functional
Mus musculus [34] = experiment: Percent increase in life span of BDF1 mice after inoculation with P388 leukemia cells intraperitoneally at a dose of 0.30 mg/kg per day for 1-9 scheduled days; settings: P388, ip
Mus musculus [35] = experiment: Percent increase in life span of BDF1 mice after inoculation with P388 leukemia intraperitoneally at a dose of 2.5 mg/kg per day; settings: P388, ip
Mus musculus [36] = experiment: Number of survivors of DBA2 mice on 60th day after inoculation with L1210 leukemia cell line intraperitoneally at a dose of 2.5 mg/kg/day; 0/10; format: functional; settings: route intraperitoneal
Mus musculus [37] = experiment: Number of survivors of DBA2 mice on 30th day after inoculation with L1210 leukemia cell line intravenously at a dose of 2.5 mg/kg/day; 0/11; format: functional; settings: route intravenous
Mus musculus [38] = experiment: Number of survivors on 30th day at dose 2.5 mg/kg/day in 10 mice implanted with P388 leukemia cell line; 0/10; format: functional

CC[C@]1(O)C[C@H]2CN(CCc3c([nH]c4ccccc34)[C@@](C(=O)OC)(c3cc4c(cc3OC)N(C=O)[C@H]3[C@@](O)(C(=O)OC)[C@H](OC(C)=O)[C@]5(CC)C=CCN6CC[C@]43[C@@H]65)C2)C1 [VINCRISTINE]
ILS at 0.5 mg/kg/day (Mus musculus [1]): 1%
Survivors (Mus musculus [2]): 0
ILS at 6.5 mg/kg/day (Mus musculus [3]): -37%
Survivors (Mus musculus [4]): 0
Survivors (Mus musculus [5]): 0
Survivors (Mus musculus [6]): 0
ILS at 1 mg/kg/day (Mus musculus [7]): 10.7%
Survivors (Mus musculus [8]): 0
Survivors (Mus musculus [9]): 0
Survivors (Mus musculus [10]): 0

CC[C@]1(O)C[C@@H]2CN(CCc3c([nH]c4ccccc34)[C@@](C(=O)OC)(c3cc4c(cc3OC)N(C)[C@H]3[C@@](O)(C(=O)OC)[C@H](OC(C)=O)[C@]5(CC)C=CCN6CC[C@]43[C@@H]65)C2)C1 [VINBLASTINE]
Survivors (Mus musculus [11]): 0

CCOC(=O)[C@H](Cc1c[nH]c2ccccc12)NC(=O)[C@@]1(O)[C@H](O)[C@]2(CC)C=CCN3CC[C@@]4(c5cc([C@@]6(C(=O)OC)C[C@H]7C[N@](CCc8c6[nH]c6ccccc86)C[C@](O)(CC)C7)c(OC)cc5N(C)[C@@]14C)[C@@H]32
Survivors (Mus musculus [12]): 5
Survivors (Mus musculus [13]): 0
Survivors (Mus musculus [14]): 2
Survivors (Mus musculus [15]): 6
ILS at 20 mg/kg/day (Mus musculus [16]): 43.9%
ILS at 58 mg/kg/day (Mus musculus [17]): 48.7%
Survivors (Mus musculus [18]): 1
Survivors (Mus musculus [19]): 8
ILS at 60 mg/kg/day (Mus musculus [20]): > 178%
ILS at 65 mg/kg/day (Mus musculus [21]): 88%
Survivors (Mus musculus [22]): 7
Survivors (Mus musculus [23]): 0
Survivors (Mus musculus [24]): 5
Survivors (Mus musculus [25]): 8

CCOC(=O)[C@@H](NC(=O)[C@@]1(O)[C@H](O)[C@]2(CC)C=CCN3CC[C@@]4(c5cc([C@@]6(C(=O)OC)C[C@H]7C[N@](CCc8c6[nH]c6ccccc86)C[C@](O)(CC)C7)c(OC)cc5N(C)[C@@]14C)[C@@H]32)[C@@H](C)CC
Survivors (Mus musculus [26]): 0
Survivors (Mus musculus [27]): 0
Survivors (Mus musculus [28]): 0
Survivors (Mus musculus [29]): 0
Survivors (Mus musculus [30]): 0
Survivors (Mus musculus [31]): 0
Survivors (Mus musculus [32]): 0
ILS at 6 mg/kg/day (Mus musculus [33]): 150%

CC[C@]1(O)C[C@@H]2CN(CCc3c([nH]c4ccccc34)[C@@](C(=O)OC)(c3cc4c(cc3OC)N(C)[C@H]3[C@@](O)(C(N)=O)[C@H](O)[C@]5(CC)C=CCN6CC[C@]43[C@@H]65)C2)C1 [VINDESINE]
ILS at 0.3 mg/kg/day (Mus musculus [34]): 95%
ILS at 2.5 mg/kg/day (Mus musculus [35]): 150%
Survivors (Mus musculus [36]): 0
Survivors (Mus musculus [37]): 0
Survivors (Mus musculus [38]): 0
